Activity calls are given as the source filed them.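 How the source made its calls, unless noted: active means current rise at least 3 SD above the untreated control mean in each of two repeat wells; inactive means the rest.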

Sequence of Potassium voltage-gated channel subfamily KQT member 1 (Homo sapiens) (P51787 whole entry, looked up): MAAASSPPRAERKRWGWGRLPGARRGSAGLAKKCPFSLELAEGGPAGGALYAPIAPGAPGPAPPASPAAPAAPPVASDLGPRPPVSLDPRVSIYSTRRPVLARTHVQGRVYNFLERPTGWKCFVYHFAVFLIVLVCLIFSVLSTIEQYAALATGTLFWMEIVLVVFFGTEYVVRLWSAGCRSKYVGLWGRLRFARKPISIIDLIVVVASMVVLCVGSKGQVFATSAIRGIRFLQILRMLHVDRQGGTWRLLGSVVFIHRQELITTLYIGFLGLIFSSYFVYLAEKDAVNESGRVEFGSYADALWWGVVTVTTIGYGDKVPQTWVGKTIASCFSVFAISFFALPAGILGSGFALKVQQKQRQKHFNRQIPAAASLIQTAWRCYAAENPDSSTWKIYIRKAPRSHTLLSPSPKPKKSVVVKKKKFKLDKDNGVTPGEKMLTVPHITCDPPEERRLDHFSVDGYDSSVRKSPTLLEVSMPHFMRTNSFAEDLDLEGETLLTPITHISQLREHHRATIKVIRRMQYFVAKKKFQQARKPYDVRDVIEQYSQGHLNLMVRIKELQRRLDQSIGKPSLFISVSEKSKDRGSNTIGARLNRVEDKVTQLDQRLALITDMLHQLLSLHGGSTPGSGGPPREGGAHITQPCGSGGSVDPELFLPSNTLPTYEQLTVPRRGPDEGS

In one assay the target is Potassium voltage-gated channel subfamily KQT member 2 (Rattus norvegicus) (UniProt O88943). The experiment in a line: KCNQ2 thallium flux enhancement – KCNQ2-CHO-K1 cells, selectivity assay for KCNQ1 potentiator project (AID 493009;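 active means mean duplicate potentiation above the buffer control mean plus 5 SD of buffer wells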;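 further: assay conditions were tuned for KCNQ1 rather than KCNQ2 modulators; signal is max minus min fluorescence divided by baseline after thallium stimulus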). Conditions: FluxOR thallium flux fluorescence, at 10 µM; hits give high values, scaled: buffer 0, activator control 100.
Sequence of Potassium voltage-gated channel subfamily KQT member 2 (Rattus norvegicus) (O88943 whole entry, looked up): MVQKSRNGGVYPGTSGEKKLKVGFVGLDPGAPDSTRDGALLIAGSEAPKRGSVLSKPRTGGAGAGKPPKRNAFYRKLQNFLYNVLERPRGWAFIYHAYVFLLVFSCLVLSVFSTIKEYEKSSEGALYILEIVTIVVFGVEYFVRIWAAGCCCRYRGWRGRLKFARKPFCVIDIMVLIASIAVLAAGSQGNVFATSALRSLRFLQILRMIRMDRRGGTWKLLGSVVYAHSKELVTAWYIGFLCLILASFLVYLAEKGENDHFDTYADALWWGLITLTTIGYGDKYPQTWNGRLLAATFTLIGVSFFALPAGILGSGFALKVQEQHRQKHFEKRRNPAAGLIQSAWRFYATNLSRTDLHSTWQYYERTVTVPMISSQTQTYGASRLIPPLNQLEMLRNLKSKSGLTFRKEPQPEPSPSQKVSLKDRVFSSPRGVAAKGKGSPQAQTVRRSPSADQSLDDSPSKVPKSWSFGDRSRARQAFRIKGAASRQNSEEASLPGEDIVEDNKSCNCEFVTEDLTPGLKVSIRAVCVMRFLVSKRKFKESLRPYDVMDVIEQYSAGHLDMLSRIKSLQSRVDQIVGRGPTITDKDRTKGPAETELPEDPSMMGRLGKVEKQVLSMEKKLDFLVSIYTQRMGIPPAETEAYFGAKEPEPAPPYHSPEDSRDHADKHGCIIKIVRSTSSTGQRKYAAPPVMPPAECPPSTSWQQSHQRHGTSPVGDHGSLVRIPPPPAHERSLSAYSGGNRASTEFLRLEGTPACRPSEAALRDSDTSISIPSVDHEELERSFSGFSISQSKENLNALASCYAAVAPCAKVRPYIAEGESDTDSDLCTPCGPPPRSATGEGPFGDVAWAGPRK
For `COc1ccccc1NC(=O)Cn1cnc2c(oc3nc4c(cc32)CCCC4)c1=O`, the outcome was inactive.
Consider `Cc1ccc(C2C(/C=C3/SC(=S)NC3=O)=C(c3cccs3)Oc3ccccc32)cc1` (configuration not stated), for which the result was inactive.
Turning to `Cc1ccc(OCCCC(=O)NCc2ccco2)c(C)c1`, the outcome was inactive.
In the case of `COc1cc2c3nnc(-c4ccccc4)c-3cn(Cc3ccc(F)cc3)c2cc1OC`, the result was inactive.
In the case of `CC(C)c1nc2n[nH]c(N)c2c2c1CCCC2`, the result was inactive.
On the same count and under the same terms, the result for `CC(=O)N1N=C(N)SC12CCCC2` reads “inactive”.
As to `O=C(/C=C/c1ccccc1)C1C(=O)c2ccccc2C1=O`, the potentiation is 146% (active).
In the case of `O=C(NC(=S)N1CCCC1)c1ccc(Cl)cc1`, the outcome was inactive.
On to `O=c1cc(N2CCc3ccccc32)[nH]c(=O)n1Cc1ccc(F)cc1`, for which the result was inactive.
As to `O=C(NC(=S)N1CCCCCC1)c1ccccc1`, the result was inactive.
Turning to `COc1ccc(CCN=C(N)NS(=O)(=O)c2ccc(F)cc2)cc1OC`, the outcome was inactive.
On to `COc1cccc2sc(N(CCCN(C)C)C(=O)c3ccc(S(=O)(=O)N4CCCc5ccccc54)cc3)nc12`, for which the result was inactive.
On to `c1ccc(-n2cnc3cc(NCc4cccs4)ccc32)cc1`, for which the result was inactive.
Consider `CN(CCCNC(=O)CSc1cc(=O)n(C)c2ccc(Cl)cc12)Cc1ccccc1`, for which the outcome was inactive.
In the case of `COc1cccc(N=Nc2ccc3cccnc3c2O)c1`, the potentiation is 162% (active).
On to `Cc1ccc(-c2noc(CCC(=O)Nc3ccccc3N3CCN(C)CC3)n2)cc1`, for which the result was inactive.
Same read-out and setting: the result for `Cc1c(CCC(=O)N2CCC[C@H]2C(=O)O)c(=O)oc2c(C)c3oc4c(c3cc12)CCCC4` reads “inactive”; that for `CCOC(=O)c1cc(CC)sc1NC(=O)CC1Sc2ccc(C(F)(F)F)cc2NC1=O` (configuration not stated), “inactive”.
In the case of `O=C(Nc1nc(=O)c2ccccc2s1)c1ccc(F)cc1`, the potentiation is 152% (active).
In the case of `O=c1c2cc(Br)ccc2nc(-c2ccccc2)n1O`, the potentiation is 314% (active).
On to `C/C(=N/NC(=O)c1cc(C2CC2)[nH]n1)c1cccs1`, for which the result was inactive.
Turning to `Cc1nn(CCc2nn[nH]n2)c2nc(-c3ccc(C4CCCCC4)cc3)cc(C(F)(F)F)c12`, the potentiation is 182% (active).

For the next assay, the target named is Potassium voltage-gated channel subfamily KQT member 1 (Homo sapiens) (UniProt P51787). The experiment in a line: KCNQ1 activators by electrophysiology – IonWorks patch clamp, KCNQ1-CHO cells, orthogonal assay for KCNQ1 potentiator project, confirmation (AID 493184). Conditions: automated patch clamp current, at 10 µM; hits give high values. In a few lines:
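Probe or stimulus: depolarizing pulse to +40 mV from -90 mV; Material: CHO cells carrying KCNQ1; Compound: one dose, 10 µM final; Signal: automated voltage clamp, amphotericin B perforated patch; Read-out basis: percent current increase versus pre-compound level; Buffer or medium: pH 7.4 external bath; Replication: duplicates.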
(In general: Patch clamp records ionic current or voltage across a cell membrane.)
In the case of `CC1CCCC(NC(=S)NC(=O)c2ccccc2Br)C1C` (configuration not stated), the outcome was inactive.
As to `Cc1cc(SCNC(=O)c2ccccc2)ncn1`, the result was inactive.
In the case of `CCC1CCCCN1C(=S)NC(=O)c1cccs1` (configuration not stated), the result was inactive.
On the same count and under the same terms, then `C/C(=N\NC(=S)Nc1ccc(C)cc1)c1cc2ccccc2o1`, with “inactive”; and `COc1cccc(-c2nnc(Nc3nc4c(F)cccc4s3)o2)c1`, with “inactive”; and `CN(C)S(=O)(=O)c1ccc(Cl)c(NC(=O)CN2CCCCCC2)c1`, with “inactive”.
Regarding `Cc1cnc(NC(=O)c2ccc(-c3nc4ccccc4s3)o2)s1`, the outcome was inactive.
Still for that read-out and setting: then `COCCCNC(=O)CC(NS(=O)(=O)c1ccc(F)cc1)c1ccc(OC)cc1` (configuration not stated), with “inactive”.
The same measure, in the same setting: then `O=C(/C=C/c1ccc(Br)cc1)NC(=S)Nc1ccc(S(=O)(=O)Nc2nccs2)cc1`, with “inactive”; and `C/C(=N\NC(=O)C1COc2ccccc2O1)c1ccc(N2CCOCC2)cc1` (configuration not stated), with “inactive”; and `CCCCCCCCCCCC(=O)NC(Cc1ccc(OC)c([N+](=O)[O-])c1)C(=O)O` (configuration not stated), with “inactive”.
Turning to `CCCc1cc(=O)n2[nH]cc(-c3ccc(Cl)cc3)c2n1`, the result was inactive.
Consider `CSc1nc(Nc2ccc(Cl)cc2)c(C#N)c(=O)[nH]1`, for which the outcome was inactive.
In the case of `S=c1nn[nH]n1C12CC3CC(CC(C3)C1)C2`, the outcome was inactive.
`O=c1c2c(-c3ccco3)csc2nc(SCc2cn3cccnc3n2)n1-c1ccccc1`: the outcome was inactive.
For the compound `O=C(NC(=S)Nc1ccc2c(c1)OCCO2)c1ccco1`, the outcome was inactive.
Consider `O=C(N/N=C/c1ccccn1)c1sc2ccccc2c1Cl`, for which the result was inactive.
Regarding `COc1cc(CNCCN2CCOCC2)ccc1OCc1ccc(Cl)cc1Cl`, the result was inactive.
On to `COc1ccccc1NC(=O)Cn1cnc2c(oc3nc4c(cc32)CCCC4)c1=O`, for which the result was inactive.
With `Cc1ccc(C2C(/C=C3/SC(=S)NC3=O)=C(c3cccs3)Oc3ccccc32)cc1` (configuration not stated), the outcome was inactive.
On the same count and under the same terms, the result for `Cc1ccc(OCCCC(=O)NCc2ccco2)c(C)c1` reads “inactive”.
In the case of `COc1cc2c3nnc(-c4ccccc4)c-3cn(Cc3ccc(F)cc3)c2cc1OC`, the outcome was inactive.
With `CC(C)c1nc2n[nH]c(N)c2c2c1CCCC2`, the outcome was inactive.
Regarding `CC(=O)N1N=C(N)SC12CCCC2`, the result was inactive.
As for `O=C(/C=C/c1ccccc1)C1C(=O)c2ccccc2C1=O`, the result was inactive.
On the same count and under the same terms, then `O=C(NC(=S)N1CCCC1)c1ccc(Cl)cc1`, with “inactive”.
For the compound `O=c1cc(N2CCc3ccccc32)[nH]c(=O)n1Cc1ccc(F)cc1`, the result was inactive.
In the case of `O=C(NC(=S)N1CCCCCC1)c1ccccc1`, the outcome was inactive.
In the case of `COc1ccc(CCN=C(N)NS(=O)(=O)c2ccc(F)cc2)cc1OC`, the result was inactive.
For the compound `COc1cccc2sc(N(CCCN(C)C)C(=O)c3ccc(S(=O)(=O)N4CCCc5ccccc54)cc3)nc12`, the result was inactive.

For the origin of these results see PubChem BioAssay.
